Assay results published in ChEMBL document CHEMBL4480390, “Cink4T, a quinazolinone-based dual inhibitor of Cdk4 and tubulin polymerization, identified via ligand-based virtual screening, for efficient anticancer therapy” (Eur J Med Chem, 2019).
The source made the active and inactive calls. The rule behind the calls is not given here.

Legend:
A549 [1] = assay: Cell cycle arrest in human A549 cells assessed as accumulation at G0/G1 phase at 1.6 uM treated 32 hrs post mimosine addition measured after 18 hrs in presence of fresh medium by propidium iodide staining based flow cytometry (reference value: 58%); type: functional
Tubulin (Sus scrofa) = Tubulin (Sus scrofa) (UniProt P02554+P02550); assay: Inhibition of porcine tubulin polymerization incubated for 1 min by fluorescence based assay; type: protein assay
Chain of Tubulin (Sus scrofa) (P02550 whole entry, looked up): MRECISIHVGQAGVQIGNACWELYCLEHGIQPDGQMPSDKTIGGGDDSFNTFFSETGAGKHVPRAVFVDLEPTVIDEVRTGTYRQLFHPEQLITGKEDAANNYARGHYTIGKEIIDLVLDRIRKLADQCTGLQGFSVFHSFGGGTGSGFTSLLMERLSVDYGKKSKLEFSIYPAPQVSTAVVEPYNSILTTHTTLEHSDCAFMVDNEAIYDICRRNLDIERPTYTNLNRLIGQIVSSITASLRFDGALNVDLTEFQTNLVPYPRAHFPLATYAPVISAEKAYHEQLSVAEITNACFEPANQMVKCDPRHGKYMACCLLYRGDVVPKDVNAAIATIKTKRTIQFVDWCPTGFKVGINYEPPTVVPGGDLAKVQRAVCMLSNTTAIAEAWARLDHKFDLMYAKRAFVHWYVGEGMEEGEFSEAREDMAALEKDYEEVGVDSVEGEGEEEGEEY
Chain of Tubulin (Sus scrofa) (P02554 whole entry, looked up): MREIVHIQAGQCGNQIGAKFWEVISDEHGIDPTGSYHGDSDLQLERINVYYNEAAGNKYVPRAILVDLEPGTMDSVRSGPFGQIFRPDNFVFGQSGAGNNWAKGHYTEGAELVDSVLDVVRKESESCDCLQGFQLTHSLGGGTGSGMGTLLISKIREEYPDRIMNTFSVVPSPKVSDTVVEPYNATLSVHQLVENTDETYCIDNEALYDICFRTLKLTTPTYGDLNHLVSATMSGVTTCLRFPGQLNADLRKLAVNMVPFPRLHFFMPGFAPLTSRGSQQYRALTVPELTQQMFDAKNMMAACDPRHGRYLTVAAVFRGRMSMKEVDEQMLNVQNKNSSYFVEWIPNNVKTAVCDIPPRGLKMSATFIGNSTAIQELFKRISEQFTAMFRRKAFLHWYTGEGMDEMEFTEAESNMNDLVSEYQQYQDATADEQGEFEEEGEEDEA
In short: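 Compounds added from 10x stocks in duplicate and warmed at 37°C ≤1 min. Ice-cold tubulin pre-mix then added. Fluorescent reporter read at ex 360/em 460 nm for 60 min. Paclitaxel served as enhancer control, CaCl2 as inhibitor control.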

T47D [2] = assay: cells; settings: Homo sapiens, 72 h
[3] = molecular target: T1, Cyclin-dependent kinase 4/cyclin D1 (Homo sapiens) (UniProt P11802+P24385); assay: Inhibition of CDK4/cyclin D1 in human T47D cells assessed as reduction in phosphorylation of pRb at Ser807/11 residues at 0.75 uM measured after 18 hrs by Western blot analysis; type: cell-based
In short: (§1)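 T47D cells left untreated or treated 18 h at 0.75 or 1.5 µM. Western blots probed with phospho-specific pRb antibodies (Ser780, Ser795, Ser807/811) and a total-pRb antibody; HRP-conjugated secondary for detection.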

[4] = molecular target: T1, Cyclin-dependent kinase 4/cyclin D1 (Homo sapiens); assay: Inhibition of recombinant human N-terminal GST-tagged CDK4 (S4 to E303 residues)/Cyclin D1 (Q4 to I295 residues) expressed in sf9 cells at 10 uM using RBCTF as substrate measured after 1 hr by ADP-glo luminescence assay relative to control
A549 [5] = assay: Cell cycle arrest in human A549 cells assessed as accumulation at G0/G1 phase at 1.6 uM measured after 18 hrs by propidium iodide staining based flow cytometry (reference value: 58%); type: functional
MDA-MB-468 [6] = assay: Cell cycle arrest in human MDA-MB-468 cells assessed as ratio of G1 to S phase at 22 uM measured after 18 hrs by propidium iodide staining based flow cytometry (reference value: 2.17); type: functional
A549 [7] = assay: Cell cycle arrest in human A549 cells assessed as accumulation at S phase at 0.8 uM treated 32 hrs post mimosine addition measured after 18 hrs in presence of fresh medium by propidium iodide staining based flow cytometry (reference value: 23%); type: functional
A549 [8] = assay: Cell cycle arrest in human A549 cells assessed as accumulation at G0/G1 phase at 0.8 uM treated 32 hrs post mimosine addition measured after 18 hrs in presence of fresh medium by propidium iodide staining based flow cytometry (reference value: 58%); type: functional
[9] = molecular target: T1, Cyclin-dependent kinase 4/cyclin D1 (Homo sapiens); assay: Inhibition of CDK4/cyclin D1 in human T47D cells assessed as reduction in phosphorylation of pRb at Ser795 residues at 0.75 to 1.5 uM measured after 18 hrs by Western blot analysis; type: cell-based; in short: as §1
A549 [10] = assay: Cell cycle arrest in human A549 cells assessed as accumulation at G2/M phase at 0.8 uM measured after 18 hrs by propidium iodide staining based flow cytometry (reference value: 18%); type: functional
A549 [11] = assay: Cell cycle arrest in human A549 cells assessed as accumulation at S phase at 1.6 uM treated 32 hrs post mimosine addition measured after 18 hrs in presence of fresh medium by propidium iodide staining based flow cytometry (reference value: 23%); type: functional
Calu-1 = assay: Cell cycle arrest in human Calu1 cells assessed as accumulation at G0/G1 phase at 1.8 uM treated 18 hrs post serum-starvation measured after 18 hrs in presence of fresh medium containing FBS by propidium iodide staining based flow cytometry (reference value: 69.2%); type: functional
MDA-MB-468 [12] = assay: cells; settings: Homo sapiens, MDA-MB-468, 72 h
CDK2/Cyclin A2 = CDK2/Cyclin A2 (Homo sapiens, UniProt P24941); assay: Inhibition of human full length N-terminal GST-fused CDK2 (M1 to L298 residues)/human full length Cyclin-A2 (M1 to L432 residues) expressed in Sf9 cells using histone H1 as substrate measured after 1 hr by ADP-glo luminescence assay
[13] = molecular target: T1, Cyclin-dependent kinase 4/cyclin D1 (Homo sapiens); assay: Inhibition of CDK4/cyclin D1 in human T47D cells assessed as reduction in phosphorylation of pRb at Ser807/11 residues at 1.5 uM measured after 18 hrs by Western blot analysis; type: cell-based; in short: as §1
T47D [14] = assay: Cell cycle arrest in human T47D cells assessed as increase in accumulation at S phase at 0.75 uM treated 18 hrs post serum-starvation measured after 18 hrs in presence of fresh medium containing FBS by propidium iodide staining based flow cytometry relative to control; type: functional

inhibition (Tubulin (Sus scrofa)): Dose-dependent effect | EC50 (T47D [2]): 0.75 µM | inhibition [3]: inactive | inhibition [4]: 95% | inhibition [9]: Active | EC50 (MDA-MB-468 [12]): 10.8 µM | IC50 (CDK2/Cyclin A2): > 100 µM | inhibition [13]: Active
Structure (SMILES): O=C(COc1ccc(-c2nc3ccccc3c(=O)[nH]2)cc1)Nc1cccc(Cl)c1
Activity (A549 [1]): 12% | Activity (A549 [5]): 12% | Ratio (MDA-MB-468 [6]): 3.15 | Activity (A549 [7]): 24% | Activity (A549 [8]): 36% | Activity (A549 [10]): 28% | Activity (A549 [11]): 18% | Activity (Calu-1): 88% | Activity (T47D [14]): 2.13%
